According to ChEMBL document CHEMBL1122950, “Structure-activity relationships of C-terminal tri- and tetrapeptide fragments that inhibit gastrin activity” (J Med Chem, 1985):
The source made the active and inactive calls. No cut-off for these calls is given here. Where a SMILES comes first, the peptide text is derived from it.

Species on record: Rattus norvegicus
Test: Inhibition of gastrin stimulated acid secretion in the in situ perfused rat stomach; Inactive
Type: functional, organism-based
Outline: (§1)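 In situ perfused stomach (Ghosh and Schild method) in urethane-anesthetized rats, with urethane given ip, or im and ip for some analogues. Acid secretion was stimulated by gastrin and test peptides were given in vivo. Antagonism is expressed as ED50 in μM/kg.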

SMILES	ED50
CC(C)C[C@H](NC(=O)[C@H](Cc1c[nH]c2ccccc12)NC(=O)OC(C)(C)C)C(=O)N[C@@H](CC(=O)OCc1ccccc1)C(N)=O (HELM PEPTIDE1{[CC(C)(C)OC(=O)[*:2]].W.L.D.[am]}|CHEM1{[c1ccc(CO[*:1])cc1]}$PEPTIDE1,CHEM1,4:R3-1:R1$$$V2.0)	inactive
CSCC[C@H](NC(=O)[C@H](Cc1c[nH]c2ccccc12)NC(=O)OC(C)(C)C)C(=O)N[C@@H](CC(=O)OCc1ccccc1)C(N)=O (HELM PEPTIDE1{[CC(C)(C)OC(=O)[*:2]].W.M.D.[am]}|CHEM1{[c1ccc(CO[*:1])cc1]}$PEPTIDE1,CHEM1,4:R3-1:R1$$$V2.0)	inactive

Target: T1, Gastrin/cholecystokinin type B receptor (Rattus norvegicus) (UniProt P30553)
T1 sequence (whole entry): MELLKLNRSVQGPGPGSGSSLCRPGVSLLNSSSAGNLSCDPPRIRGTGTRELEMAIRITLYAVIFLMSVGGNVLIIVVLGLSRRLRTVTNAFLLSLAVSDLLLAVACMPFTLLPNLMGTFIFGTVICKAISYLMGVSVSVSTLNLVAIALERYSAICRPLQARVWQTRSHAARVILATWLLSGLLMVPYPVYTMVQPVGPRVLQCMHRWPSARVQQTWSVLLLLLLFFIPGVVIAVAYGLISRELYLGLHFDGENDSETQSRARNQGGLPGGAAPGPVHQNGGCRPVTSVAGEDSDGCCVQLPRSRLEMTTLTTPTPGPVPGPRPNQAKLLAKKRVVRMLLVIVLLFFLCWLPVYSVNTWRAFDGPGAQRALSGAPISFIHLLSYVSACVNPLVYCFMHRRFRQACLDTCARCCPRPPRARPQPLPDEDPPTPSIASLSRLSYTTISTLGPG
Test: Inhibition of gastrin stimulated acid secretion in in situ perfused rat stomach
Type: functional, tissue-based
Outline: as §1

SMILES	ED50 [µmol/kg]
CC(C)CC(NC(=O)[C@H](Cc1c[nH]c2ccccc12)NC(=O)OC(C)(C)C)C(=O)N[C@@H](CC(=O)O)C(N)=O (stereo not given in full)	15
CC(C)C[C@H](NC(=O)[C@H](Cc1c[nH]c2ccccc12)NC(=O)OC(C)(C)C)C(=O)N[C@H](CC(=O)O)C(N)=O	17
CCCN(CCC)C(=O)C(CCC(=O)O)NC(=O)c1ccccc1 (stereo not given)	350
O=C(N[C@@H](Cc1c[nH]c2ccccc12)C(=O)O)c1ccc(Cl)cc1	170
CSCC[C@H](NC(=O)[C@H](Cc1c[nH]c2ccccc12)NC(=O)CNC(=O)OC(C)(C)C)C(=O)N[C@@H](CC(=O)O)C(N)=O (HELM PEPTIDE1{[CC(C)(C)OC(=O)[*:2]].G.W.M.D.[am]}$$$$V2.0)	8
C[C@H](NC(=O)[C@H](Cc1c[nH]c2ccccc12)NC(=O)OC(C)(C)C)C(=O)N[C@@H](CC(=O)O)C(N)=O (HELM PEPTIDE1{[CC(C)(C)OC(=O)[*:2]].W.A.D.[am]}$$$$V2.0)	30
CC(C)(C)OC(=O)N[C@@H](Cc1c[nH]c2ccccc12)C(=O)N[C@@H](Cc1ccccc1)C(=O)N[C@@H](CC(=O)O)C(N)=O (HELM PEPTIDE1{[CC(C)(C)OC(=O)[*:2]].W.F.D.[am]}$$$$V2.0)	26.5
CC(C)(C)OC(=O)N[C@@H](Cc1c[nH]c2ccccc12)C(=O)NCC(=O)N[C@@H](CC(=O)O)C(N)=O (HELM PEPTIDE1{[CC(C)(C)OC(=O)[*:2]].W.G.D.[am]}$$$$V2.0)	60
CC[C@H](C)[C@H](NC(=O)[C@H](Cc1c[nH]c2ccccc12)NC(=O)OC(C)(C)C)C(=O)N[C@@H](CC(=O)O)C(N)=O (HELM PEPTIDE1{[CC(C)(C)OC(=O)[*:2]].W.I.D.[am]}$$$$V2.0)	25
CC(C)C[C@H](NC(=O)[C@H](Cc1c[nH]c2ccccc12)NC(=O)OC(C)(C)C)C(=O)N[C@@H](C)C(N)=O (HELM PEPTIDE1{[CC(C)(C)OC(=O)[*:2]].W.L.A.[am]}$$$$V2.0)	150
CC(C)C[C@H](NC(=O)[C@H](Cc1c[nH]c2ccccc12)NC(=O)OC(C)(C)C)C(=O)N[C@@H](CC(=O)O)C(=O)N(C)C (HELM PEPTIDE1{[CC(C)(C)OC(=O)[*:2]].W.L.D.[CN(C)[*:1]]}$$$$V2.0)	10
CC(C)C[C@H](NC(=O)[C@H](Cc1c[nH]c2ccccc12)NC(=O)OC(C)(C)C)C(=O)N[C@@H](CC(=O)O)C(=O)O (HELM PEPTIDE1{[CC(C)(C)OC(=O)[*:2]].W.L.D}$$$$V2.0)	27.3
CC(C)C[C@H](NC(=O)[C@H](Cc1c[nH]c2ccccc12)NC(=O)OC(C)(C)C)C(=O)N[C@@H](CCC(=O)O)C(N)=O (HELM PEPTIDE1{[CC(C)(C)OC(=O)[*:2]].W.L.E.[am]}$$$$V2.0)	11
CC(C)C[C@H](NC(=O)[C@H](Cc1c[nH]c2ccccc12)NC(=O)OC(C)(C)C)C(=O)N[C@@H](CC(N)=O)C(=O)O (HELM PEPTIDE1{[CC(C)(C)OC(=O)[*:2]].W.L.N}$$$$V2.0)	19
CSCC[C@H](NC(=O)[C@H](Cc1c[nH]c2ccccc12)NC(=O)OC(C)(C)C)C(=O)N[C@@H](CC(=O)O)C(N)=O (HELM PEPTIDE1{[CC(C)(C)OC(=O)[*:2]].W.M.D.[am]}$$$$V2.0)	14
CC(C)(C)OC(=O)N[C@@H](Cc1c[nH]c2ccccc12)C(=O)N1CCC[C@H]1C(=O)N[C@@H](CC(=O)O)C(N)=O (HELM PEPTIDE1{[CC(C)(C)OC(=O)[*:2]].W.P.D.[am]}$$$$V2.0)	15
CCCC[C@H](NC(=O)[C@H](Cc1c[nH]c2ccccc12)NC(=O)OC(C)(C)C)C(=O)N[C@@H](CC(=O)O)C(N)=O (HELM PEPTIDE1{[CC(C)(C)OC(=O)[*:2]].W.[Nle].D.[am]}$$$$V2.0)	14
CC(C)C[C@H](NC(=O)[C@H](Cc1c[nH]c2ccccc12)NC(=O)OCc1ccccc1)C(=O)N[C@@H](CC(=O)O)C(N)=O (HELM PEPTIDE1{[O=C(OCc1ccccc1)[*:2]].W.L.D.[am]}$$$$V2.0)	38
